Compound activity as filed in PubChem BioAssay.
OX1R antag-1: blocks the human orexin 1 receptor | AID 485270 | inhibition, % at 6.6 µM | OX1R-expressing cells, FRET antagonist read-out | hit rate 1.8% among 330,000; in the data active means inhibition mostly above about 38%, no sharp cut-off; inactive means mostly below about 40%;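 further: 0% = agonist challenge alone and 100% = reference antagonist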
Target sequence (O43613 whole entry, looked up): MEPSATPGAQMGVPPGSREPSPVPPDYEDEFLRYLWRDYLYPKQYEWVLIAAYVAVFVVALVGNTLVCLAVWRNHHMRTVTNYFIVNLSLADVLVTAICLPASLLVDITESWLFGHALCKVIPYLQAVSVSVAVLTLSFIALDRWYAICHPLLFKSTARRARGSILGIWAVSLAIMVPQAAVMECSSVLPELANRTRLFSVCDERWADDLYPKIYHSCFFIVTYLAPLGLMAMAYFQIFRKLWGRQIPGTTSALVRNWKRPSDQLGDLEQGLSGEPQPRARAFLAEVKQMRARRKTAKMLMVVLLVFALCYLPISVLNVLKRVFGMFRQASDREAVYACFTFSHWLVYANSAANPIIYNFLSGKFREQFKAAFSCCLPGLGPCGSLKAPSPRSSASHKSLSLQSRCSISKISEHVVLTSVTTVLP
OX1R antag-2: human HCRTR1 antagonism; O43613; CHO/OX1R cells, Fluo-8 calcium fluorescence, orexin A; inhibition, % at 5 µM; hit rate 0.43% among 330,000;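 active means inhibition above its plate's threshold, mean inhibition of all tested compounds on the plate plus 3 SD, cut at about 37% in these data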;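 further: 0% = orexin A challenge wells and 100% = SB-334867-A antagonist wells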
M1 ag parental: M1 agonist counterscreen hit in parental CHO-K1 cells. hit rate 0.48% among 360,000. AID 602248. activation, % at 3 µM. Fluo-8 calcium fluorescence; scaled to maximal ATP response, vehicle zero; in the data active means activation above about 15%;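 further: untransfected CHO-K1 host cells lacking M1 receptor as counterscreen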
CHO parental Ca: counter-screen for OX1R antagonists: effect in parental CHO cells | inhibition, % at 5.6 µM | hit rate 0.63% among 330,000 | parental CHO-K1, ATP-induced calcium, Fluo-8 fluorescence;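 active means inhibition above that plate's mean sample inhibition plus 3 SD, cut at about 26% in these data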;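 further: 0% = ATP-challenged DMSO wells and 100% = DMSO wells without ATP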
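Test system: parental CHO cells; detection: calcium-sensitive Fluo-8 fluorescence; evaluation: percent inhibition of calcium signal; also added: ATP as calcium-mobilizing challenge; repeats: one well per compound; control set: ATP-challenged DMSO wells low, unchallenged DMSO wells high; compound: single nominal dose of 5.6 µM per compound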
CHO-K1 Ca antag: nonselective inhibitor or artifact in parental CHO-K1 cells | ATP-induced calcium, Fluo-8 fluorescence | inhibition, % at 3 µM | hit rate 0.6% among 360,000 | AID 602250;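 active means inhibition above a per-plate cutoff, the plate's mean sample inhibition plus 3 SD, cut at about 24% in these data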;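 further: 0% = DMSO plus EC80 ATP and 100% = DMSO alone without ATP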
M1 PAM parental: M1 PAM counterscreen hit in parental CHO-K1 cells | ATP EC20, Fluo-8 calcium fluorescence; 0% at ATP EC20, 100% at ATP max | activation, % at 3 µM | hit rate 0.02% among 360,000 | AID 602247;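 active means activation above the run cutoff, the mean activation of all test compounds plus 3 SD, cut at about 40% in these data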;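 further: peak over basal fluorescence ratio in a 140 s read after ATP addition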
An asterisk follows results filed as active; . = not tested or not shown. Most compounds without a hit are left out; they make up all but 2.9% or so of the library.

SMILES	OX1R antag-1	OX1R antag-2	M1 ag parental	CHO parental Ca	CHO-K1 Ca antag	M1 PAM parental
CCCNC(=O)C1(C)CCN(C(=O)c2ccc3sccc3c2)C1 (centres undefined)	.	.	0.5	.	-5.2	14.5
O=C(Nc1ccc(Cl)c(Cl)c1)c1ccncc1	31.7	-14.9	2.8	-1.3	0.1	19.0
O=C(OCCCOC(=O)c1ccc([N+](=O)[O-])o1)c1ccc([N+](=O)[O-])o1	52.9*	1.0	1.2	-2.8	-0.6	-3.6
O=[N+]([O-])c1c(NCc2ccco2)ccc2nonc12	67.5*	-10.3	0.0	-4.9	-3.5	-16.2
O=C1c2cccc3c(N4CCCCC4)ccc(c23)C(=O)N1CCO	11.9	21.0	16.5*	16.4	0.7	1.4
CC1=C(Nc2ccc(C(=O)O)cc2)C(=O)c2ccccc2C1=O	44.1*	-14.1	2.4	-2.2	-19.3	21.4
CCOC(=O)C1CCCN(C(=O)COc2ccc(S(=O)(=O)N(CC)c3ccccc3)cc2)C1 (centres undefined)	14.7	-14.3	1.4	-2.4	-4.8	-9.5
CC[C@H](C)[C@H]1CNC(=S)N1CC1CCN(CCC(C)C)CC1	.	.	0.3	.	1.5	0.1
CCOc1cc(CNC(=O)CCCn2c(=O)c3cccn3c3cccnc32)cc(OCC)c1OCC	67.9*	3.9	2.0	-18.5	-10.6	17.8
CN(C)C(=O)COC(=O)/C=C/c1ccccc1[N+](=O)[O-]	39.4*	-12.0	0.6	3.1	-2.6	11.6
O=C(Nc1ccc(OC(F)(F)F)cc1)Nc1cccc([N+](=O)[O-])c1	78.5*	36.0	16.4*	73.5*	23.3	-0.7
O=C(COC(=O)C1CCN(c2ccc(C(F)(F)F)cn2)CC1)NCc1ccccc1	6.8	-19.3	0.3	-20.8	-14.7	-3.1
C/C(=N\NC(=O)Cn1c(-c2ccccn2)nc2ccccc21)c1ccccc1	10.3	-27.1	1.3	-8.3	25.7*	-14.0
COc1ccc(-c2cc3c(=O)n(CC(=O)NCc4ccccc4OC)ncn3n2)cc1	10.5	-22.8	0.5	-3.4	-6.2	0.1
N#Cc1c(-c2ccco2)cc(-c2ccccn2)nc1N	73.5*	4.1	0.6	-15.3	17.5	-9.4
COc1ccc(-c2cnc(SCC(=O)Nc3cc(C)on3)n2Cc2ccco2)cc1	31.2	2.9	3.6	-18.5	-0.4	14.7
Nc1cc(C(=O)OCC(=O)NCCNC(=O)COC(=O)c2ccc(Cl)c(N)c2)ccc1Cl	36.3	-21.4	0.7	-26.5	-4.6	-18.3
COc1ccccc1NC(=O)c1ccccc1S(=O)(=O)c1ccccc1[N+](=O)[O-]	58.3*	-8.7	0.4	-13.8	-5.9	11.6
CC(C)(C)OC[C@H](NC(=O)c1[nH]cnc1C(=O)Nc1ccccc1F)C(=O)OC(C)(C)C	.	.	0.9	.	-11.7	14.2
CCCCNc1c(-c2ccc(OC)c(SC3CCCCC3)c2)nc2ccc(C)cn12	31.7*	90.2*	8.2	98.5*	32.7*	-18.4
CCN1CCN(C2=C(NS(=O)(=O)c3ccc(C)cc3)C(=O)c3ccccc3C2=O)CC1	61.3*	-8.0	0.7	-10.8	-8.2	5.3
COc1ccc(C(=O)NCC(=O)N=Nc2c(O)n(C)c3ccccc23)cc1OC	56.7*	-7.3	0.3	-23.4	-10.1	-0.2
C[C@@H]1CCC[C@H](C)N1Cc1nc(Cc2ccccc2Cl)no1	31.6	-22.8	0.0	-23.3	2.5	4.2
O=C(O)c1ccc(NC(=S)NCc2ccccc2)cc1	7.1	2.3	0.9	6.0	-13.1	24.2
COc1ccc(C(=O)N2CCCN(C)CC2)cc1S(=O)(=O)N(C)Cc1ccccc1	6.4	-5.6	0.7	3.5	-6.1	-8.0
SMILES	OX1R antag-1	OX1R antag-2	M1 ag parental	CHO parental Ca	CHO-K1 Ca antag	M1 PAM parental
CC(=O)C1=C(c2ccccc2)NC(=O)NC1c1cccs1 (centres undefined)	-4.0	1.4	0.7	-11.2	-9.1	13.6
COc1c(Br)cc(Br)cc1/C=N/NC(=O)c1ccncc1	7.3	-17.0	15.3*	-23.8	0.7	2.7
COCC(=O)N(Cc1cc2ccc(C)c(C)c2n2nnnc12)C1CCCC1	0.4	-12.4	0.3	-11.9	-5.1	19.3
COc1ccc(Cl)cc1C(=O)Nc1ccc(NC(C)=O)cc1	29.0	2.7	0.2	-0.4	-7.7	19.6
O=C(NCC1CCCO1)c1ccccc1S(=O)(=O)c1ccc([N+](=O)[O-])cc1 (centres undefined)	75.8*	1.7	0.0	-4.8	-9.4	13.4
CC1(C)Cc2c(sc(NC(=O)C(=O)N3CCOCC3)c2C(N)=O)CO1	8.6	-14.2	0.3	-0.2	-12.1	8.0
Cc1cccc(C)c1NC(=O)c1cc(S(=O)(=O)N2CCC3(CC2)OCCO3)ccc1F	.	.	0.1	.	0.0	1.1
O=C(c1cn(-c2ccccc2)nc1-c1ccc(F)cc1)N1CCCCC1	17.1	-77.8	16.9*	-2.8	-2.8	14.9
Cc1[nH]c2ccccc2c1/C=N/Nc1ccccc1[N+](=O)[O-]	66.6*	1.6	-0.5	-17.6	8.3	-5.7
O=C(Nc1nc(-c2ccccc2)cs1)c1ccccc1NS(=O)(=O)c1ccc(F)cc1	94.2*	63.5*	14.3	57.2*	31.6*	-12.2
CN(c1ccccc1)S(=O)(=O)c1cccc(C(=O)NNC(=O)c2ccccc2)c1	45.8*	8.6	14.0	30.9	5.0	-1.6
O=C(Nc1cccnc1)C1CCCN(S(=O)(=O)c2cccc3nsnc23)C1 (centres undefined)	58.3*	-19.1	4.0	14.8	-9.9	21.5
OC(COCc1cccs1)CN1CCN(c2cccc(C(F)(F)F)c2)CC1 (centres undefined)	-4.9	-18.4	4.4	-26.7	-3.3	4.4
CC(C)N(Cc1ccccc1)C(=O)CN1c2cccc3cccc(c23)S1(=O)=O	38.9*	-5.8	1.7	-27.2	-16.4	6.2
Cc1ccc(OC(C)C(=O)OCC(=O)Nc2sccc2C(N)=O)cc1 (centres undefined)	4.3	17.8	15.3*	5.7	5.0	-9.8
CC(=O)c1cccc(NC(=O)CCS(=O)(=O)c2cccc3nonc23)c1	57.8*	-10.9	1.1	-2.6	-4.1	9.7
CCN(Cc1cc2ccccc2[nH]c1=O)C(=O)c1cccc([N+](=O)[O-])c1	6.8	-21.3	.	-24.3	.	.
CC(NC(=O)CCNS(=O)(=O)c1cccc2nsnc12)c1ccccc1 (centres undefined)	68.6*	-9.3	1.2	-12.0	-16.3	-7.1
Cc1ccc(S(=O)(=O)NCCOCCNS(=O)(=O)c2ccc(C)cc2)cc1	9.4	-14.9	1.0	-10.6	1.3	-4.5
O=C1NC(=O)/C(=C\c2ccc(Br)o2)S1	37.9*	-21.4	2.0	-4.5	-9.9	6.9
CCOC(=O)c1c(-c2ccccc2)oc2ccc(OC(C)=O)cc12	64.0*	-1.6	-0.3	-8.8	17.2	-11.5
C/C(=N\OCc1ccc(C#N)cc1)c1ccc(S(=O)(=O)N(C)C)cc1	10.4	-6.9	15.4*	10.1	9.2	-7.1
O=C(O)CN1C(=O)C(=O)N(Cc2ccc(Cl)c(Cl)c2)C1=O	-7.2	-15.0	-0.1	-2.4	-1.9	5.8
